Rows were chosen to be rich in hits. Some 3.7% of all compounds tested hit in one or more screens of this group.
Kir21 inh = blocks the mouse Kir2.1 inward-rectifier potassium channel; hit rate 0.85% among 310,000; B-score at 10 µM; HEK293-Kir2.1, FluxOR thallium flux fluorescence; stronger effect = lower value;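 active = fluorescence ratio B-score at or below minus 3 SD of library scores, with starting-brightness B-score within 2 SD, cut at about -4.2 in these data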;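 note: channel flux triggered by added potassium and thallium sulfate stimulus; B-score of peak minus minimum fluorescence over baseline after thallium stimulus; more negative B-score means stronger Kir2.1 block with less thallium influx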
Target sequence (P35561 whole entry, looked up): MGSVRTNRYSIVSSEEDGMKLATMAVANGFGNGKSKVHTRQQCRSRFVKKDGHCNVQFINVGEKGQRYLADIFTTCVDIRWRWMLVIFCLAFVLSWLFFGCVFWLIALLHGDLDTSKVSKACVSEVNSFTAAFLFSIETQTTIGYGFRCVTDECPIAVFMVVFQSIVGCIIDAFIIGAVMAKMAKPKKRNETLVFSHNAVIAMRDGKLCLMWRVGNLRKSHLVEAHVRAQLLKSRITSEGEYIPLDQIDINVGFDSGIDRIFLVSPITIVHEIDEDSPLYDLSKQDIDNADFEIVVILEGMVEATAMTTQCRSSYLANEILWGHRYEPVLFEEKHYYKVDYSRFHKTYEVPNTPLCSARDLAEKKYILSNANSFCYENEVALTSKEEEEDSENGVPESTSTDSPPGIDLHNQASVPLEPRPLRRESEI
KCNK3 block = human KCNK3 channel inhibition, primary screen. B-score at 10 µM. CHO-KCNK3 thallium flux, FluxOR fluorescence; stronger effect = lower value. AID 602410. hit rate 0.84% among 340,000;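 active = B-score under library mean minus 4 SD, starting fluorescence ratio at most library mean plus 5 SD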;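 note: more negative B-score means stronger inhibition of thallium flux through KCNK3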
KCNQ1 block = human KCNQ1 channel inhibition | P51787 | CHO-K1 KCNQ1, FluxOR thallium flux fluorescence; stronger effect = higher value | B-score at 10 µM | hit rate 1.3% among 310,000;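 active = compounds whose thallium flux B-score, printed positive for inhibition, exceeds three library SD while starting fluorescence stays within three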;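 note: channel opened by potassium depolarization with thallium stimulus after 20 min compound exposure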
KCNK9 block = inhibitors of human KCNK9 two-pore domain potassium channel | Q9NPC2 | HEK293 KCNK9, FluxOR thallium flux fluorescence; stronger effect = lower value | B-score at 10 µM | hit rate 1.2% among 310,000 | AID 488922;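 active = ratio B-score over 3 SD below the library mean, with starting fluorescence within 5 SD of its mean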;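 note: negative B-score means less thallium flux so channel inhibition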
hERG protect = hERG (human) protection from proarrhythmic block; activation (rescue from dofetilide block), less the hit threshold, % at 10 µM; Q12809; CHO-hERG, FluxOR thallium flux, dofetilide IC70 present; hit rate 0.51% among 310,000;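 active = activation above the mean of controls blocked by dofetilide plus 5 SD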;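 note: thallium influx through hERG after potassium depolarization seen as dye fluorescence rise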
KCNQ1 act = human KCNQ1 channel potentiation or activation; P51787; CHO-K1 KCNQ1, thallium flux FluxOR fluorescence; stronger effect = higher value; B-score at 10 µM; hit rate 0.35% among 310,000;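 active = fluorescence ratio B-score, a plate-corrected score, at least three library SD, with initial intensity B-score within 5 SD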
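Assay system: CHO-K1 cells stably expressing KCNQ1. Medium: assay buffer for compound exposure, DMSO matched across wells. Timing: 37 °C overnight plating, 90-min dark dye load, 20-min compound pretreatment. Signal: kinetic FluxOR fluorescence, 10 s baseline plus 110 s post-stimulus.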
* marks the source's active call; other numbers are inactive results; i = inactive; . = not tested or not shown.

SMILES	Kir21 inh	KCNK3 block	KCNQ1 block	KCNK9 block	hERG protect	KCNQ1 act
O=Cc1cc(N=Nc2ccccc2Cl)ccc1O	0.99	i	i	i	-20	11*
CCCCCCc1cc2cc(-c3nnc(-c4ccccc4O)o3)c(=O)oc2cc1O	-1.9	i	i	i	4	i
CCC(NC(=O)Nc1nnc(C(F)(F)F)s1)(C(F)(F)F)C(F)(F)F	-4.5*	i	i	i	-50	i
N#Cc1ccc(N2Cc3ccccc3C2=NC(=O)c2cccnc2Cl)cc1	2.1	i	i	i	-8	i
O=C(COc1ccc(-c2ccccc2)cc1)N/N=C/c1cc(O)ccc1Br	-0.65	i	11*	i	-5	i
Cc1cc(C(=O)C(C(c2ccccc2)N2CCOCC2)N2CCOCC2)ccc1Cl (stereo not given)	.	i	.	.	.	.
CC1c2cc3c(cc2CCN1C(=O)c1ccc(C(F)(F)F)cc1)OCCCO3 (stereo not given)	-0.96	i	i	-6.9*	-17	i
CCOC(=O)c1[nH]c(C)c(C(=O)N2CCN(c3ccc(OC)cc3)CC2)c1C	-0.71	i	i	i	-6	i
Cc1ccc2nc(/C(C#N)=C\c3ccc([N+](=O)[O-])o3)[nH]c2c1	-0.37	i	i	i	-5	i
CCN(CC)CCN(C(=O)c1cc2ccccc2cc1OC)c1nc2ccc(OC)cc2s1	0.45	i	9*	i	-22	i
Cc1nc(SCC(=O)c2cccs2)c2oc3ccccc3c2n1	-0.45	i	10*	i	-16	i
Cc1ccc(S(=O)(=O)Nc2cc(C(C)C)c(O)cc2C)cc1	-6.5*	i	i	i	-10	i
CCOc1ccc(C(=O)NCC(c2ccco2)N2CCOCC2)cc1 (stereo not given)	-0.02	i	i	i	-5	i
CCCn1c(O)c(N=NC(=O)c2ccco2)c2ccccc21	0.2	i	i	i	60*	i
Cn1c(=O)[nH]c(=O)c2c1nc(N1CCOCC1)n2CC(=O)c1ccccc1	0.01	i	i	i	-6	i
CCc1cc(C(=O)NCC(c2cccs2)N2CCOCC2)sc1C (stereo not given)	1.1	i	i	i	-15	i
Cc1c(N=C2N=C(NC(=O)NC(C)(C)C)c3ccccc32)c(=O)n(-c2ccccc2)n1C	2.1	i	i	i	-3	i
N=c1c2c(-c3ccccc3)c(-c3ccccc3)n(Cc3ccccc3)c2ncn1CCCn1ccnc1	-8.7*	i	i	i	-20	i
Cc1c(NC(=O)c2cc(S(=O)(=O)N3CCCCC3)ccc2Cl)c(=O)n(-c2ccccc2)n1C	.	i	.	.	.	.
Cc1ccccc1OCC(O)CNC1CCC(NCC(O)COc2ccccc2C)CC1 (stereo not given)	-5.5*	i	i	i	-2	i
Cc1cc(NC(=O)Nc2cccc(C(F)(F)F)c2)n(C)n1	2	i	6*	i	-8	i
O=C(COC(=O)c1ccc(Br)cc1)NCCc1ccccc1	-0.69	i	i	i	-5	i
CN(c1ccccc1)S(=O)(=O)c1cccc(NC(=O)COc2cccc([N+](=O)[O-])c2)c1	.	-9.9*	.	.	.	.
Cc1ccc(N2C(=O)N(CC(=O)N3c4ccccc4CC3C)C(=O)C2C)cc1 (stereo not given)	.	i	.	.	.	.
COc1ccc(C2NC(c3ccc(OC)cc3)C(c3ccccc3)C(=O)C2c2ccccc2)cc1 (stereo not given)	-0.62	i	i	i	-11	i
CCOc1ccc(NC(=S)NC(=O)c2cccnc2)c([N+](=O)[O-])c1	-1.5	i	i	i	-5	i
O=C(CN(C1CCCCC1)S(=O)(=O)c1ccc(F)cc1)NCC1CCCO1 (stereo not given)	.	i	.	.	.	.
Cc1cccc2sc(NS(=O)(=O)c3ccccc3)nc12	-2.5	i	6*	i	-2	i
CC(=O)c1cnc(Nc2nc(C)c3cc(C)c(C)cc3n2)nc1C	0.01	i	i	i	7.7*	i
Fc1ccc(C2=Nc3cccc4cccc(c34)N2)cc1	-0.07	i	i	i	-1	i

Source: PubChem BioAssay (Johns Hopkins Ion Channel Center)
